Drawing on ChEMBL document CHEMBL5653631, “A Potent and Selective ULK1 Inhibitor Suppresses Autophagy and Sensitizes Cancer Cells to Nutrient Stress” (iScience, 2018), this text covers fold change (FC) and inhibition for three compounds.

The structures appear in SMILES notation. The source made the active and inactive calls. The rule behind the calls is not given here.

The target in experiment [1] is T1, Serine/threonine-protein kinase Nek9 (Homo sapiens) (UniProt Q8TD19).
T1 sequence (whole entry): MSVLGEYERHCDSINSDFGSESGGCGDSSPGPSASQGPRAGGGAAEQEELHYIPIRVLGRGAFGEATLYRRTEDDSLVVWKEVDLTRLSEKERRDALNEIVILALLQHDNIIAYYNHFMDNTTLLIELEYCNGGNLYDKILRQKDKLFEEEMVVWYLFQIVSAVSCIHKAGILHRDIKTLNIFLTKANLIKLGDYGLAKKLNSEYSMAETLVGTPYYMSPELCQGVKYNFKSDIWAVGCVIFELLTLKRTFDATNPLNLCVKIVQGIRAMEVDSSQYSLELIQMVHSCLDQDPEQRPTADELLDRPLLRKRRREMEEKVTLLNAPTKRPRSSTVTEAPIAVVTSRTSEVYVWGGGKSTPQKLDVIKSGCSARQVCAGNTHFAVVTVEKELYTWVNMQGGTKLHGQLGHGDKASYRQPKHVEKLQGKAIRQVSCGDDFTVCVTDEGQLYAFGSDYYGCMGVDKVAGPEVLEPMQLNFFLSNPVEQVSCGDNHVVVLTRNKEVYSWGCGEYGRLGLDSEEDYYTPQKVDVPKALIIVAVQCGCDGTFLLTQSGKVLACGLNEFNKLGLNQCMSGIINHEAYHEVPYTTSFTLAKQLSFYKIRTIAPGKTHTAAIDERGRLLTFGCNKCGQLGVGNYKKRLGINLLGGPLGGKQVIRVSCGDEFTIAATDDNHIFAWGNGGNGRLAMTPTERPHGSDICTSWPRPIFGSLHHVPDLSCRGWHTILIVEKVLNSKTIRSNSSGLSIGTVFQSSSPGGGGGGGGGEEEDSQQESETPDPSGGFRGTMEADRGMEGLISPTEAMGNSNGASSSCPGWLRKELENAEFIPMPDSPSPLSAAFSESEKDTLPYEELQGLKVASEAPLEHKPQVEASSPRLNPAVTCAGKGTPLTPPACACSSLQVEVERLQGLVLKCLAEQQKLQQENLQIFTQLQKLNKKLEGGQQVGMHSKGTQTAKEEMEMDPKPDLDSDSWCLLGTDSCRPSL
The experiment in a line: Inhibition of human recombinant NEK9 at 15 nM related to control ULK1.

The target in experiment [2] is T2, Serine/threonine-protein kinase Nek2 (Homo sapiens) (UniProt P51955).
T2 sequence (whole entry): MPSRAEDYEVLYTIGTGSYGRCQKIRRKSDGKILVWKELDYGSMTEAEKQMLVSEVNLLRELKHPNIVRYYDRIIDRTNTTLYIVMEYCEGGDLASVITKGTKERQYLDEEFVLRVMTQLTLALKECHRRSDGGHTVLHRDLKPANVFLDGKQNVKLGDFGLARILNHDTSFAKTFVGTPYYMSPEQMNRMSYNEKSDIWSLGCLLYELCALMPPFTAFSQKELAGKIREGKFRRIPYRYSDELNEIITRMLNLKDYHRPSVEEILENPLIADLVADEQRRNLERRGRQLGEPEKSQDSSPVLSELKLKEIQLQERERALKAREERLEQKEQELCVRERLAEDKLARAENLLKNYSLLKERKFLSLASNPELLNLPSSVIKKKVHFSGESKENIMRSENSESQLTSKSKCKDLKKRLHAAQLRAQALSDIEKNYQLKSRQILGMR
The experiment in a line: Inhibition of human recombinant NEK2 at 15 nM in presence of ATP by radiometric assay relative to control.

For experiment [3], the system named is U2OS. Kind of experiment: Inhibition of autophagy in human U2OS cells expressing […] assessed as DFCP1-positive puncta formation at 5 uM incubated for 2.5 hrs in presence of […] by Fluorescent microscopy based analysis. It counts as functional, cell-based. In short, it runs like this:
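U2OS cells stably expressing EGFP-DFCP1 treated 2.5 hr with vehicle or 100 nM AZD8055, with or without 5 μM inhibitor; imaged live by fluorescence microscopy; DFCP1-positive objects per cell counted in 20–25 cells per condition; mean ± SEM, two-tailed unpaired t test.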

Experiment [4] addresses T3, Ephrin type-A receptor 8 (Homo sapiens) (UniProt P29322).
T3 sequence (whole entry): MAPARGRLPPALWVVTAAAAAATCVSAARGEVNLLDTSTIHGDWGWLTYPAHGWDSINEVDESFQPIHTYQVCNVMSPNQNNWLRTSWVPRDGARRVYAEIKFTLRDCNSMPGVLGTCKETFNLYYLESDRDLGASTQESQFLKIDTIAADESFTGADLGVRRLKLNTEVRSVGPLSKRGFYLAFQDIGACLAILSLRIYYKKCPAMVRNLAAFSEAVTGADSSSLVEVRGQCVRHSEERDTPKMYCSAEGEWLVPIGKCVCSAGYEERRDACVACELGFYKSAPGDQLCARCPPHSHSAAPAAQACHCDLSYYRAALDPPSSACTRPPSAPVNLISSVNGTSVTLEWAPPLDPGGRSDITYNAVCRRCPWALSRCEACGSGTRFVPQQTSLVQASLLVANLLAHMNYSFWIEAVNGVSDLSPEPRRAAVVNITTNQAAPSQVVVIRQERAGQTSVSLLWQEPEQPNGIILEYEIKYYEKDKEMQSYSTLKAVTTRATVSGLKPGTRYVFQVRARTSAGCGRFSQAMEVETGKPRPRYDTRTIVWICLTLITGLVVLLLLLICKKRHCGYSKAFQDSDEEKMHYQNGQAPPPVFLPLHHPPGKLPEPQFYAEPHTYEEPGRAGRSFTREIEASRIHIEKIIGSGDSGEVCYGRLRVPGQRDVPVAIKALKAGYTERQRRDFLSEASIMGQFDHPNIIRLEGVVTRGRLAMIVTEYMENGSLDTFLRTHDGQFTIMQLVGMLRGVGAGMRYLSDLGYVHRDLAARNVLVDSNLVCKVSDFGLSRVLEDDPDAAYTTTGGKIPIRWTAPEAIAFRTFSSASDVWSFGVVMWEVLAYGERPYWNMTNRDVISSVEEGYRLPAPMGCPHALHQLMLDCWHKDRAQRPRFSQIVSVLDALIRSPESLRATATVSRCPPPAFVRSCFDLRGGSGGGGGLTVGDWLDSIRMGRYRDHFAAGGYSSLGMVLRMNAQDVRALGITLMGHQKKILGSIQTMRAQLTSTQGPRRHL
Kind of experiment: Inhibition of human recombinant EphA8 at 40 nM related to control ULK1.

Experiment [5] deals with eIF-2-alpha kinase GCN2 (Homo sapiens) (UniProt Q9P2K8). The experiment in a line: Inhibition of human recombinant GCN2 at 40 nM related to control ULK1.
Sequence of eIF-2-alpha kinase GCN2 (Homo sapiens) (Q9P2K8 whole entry): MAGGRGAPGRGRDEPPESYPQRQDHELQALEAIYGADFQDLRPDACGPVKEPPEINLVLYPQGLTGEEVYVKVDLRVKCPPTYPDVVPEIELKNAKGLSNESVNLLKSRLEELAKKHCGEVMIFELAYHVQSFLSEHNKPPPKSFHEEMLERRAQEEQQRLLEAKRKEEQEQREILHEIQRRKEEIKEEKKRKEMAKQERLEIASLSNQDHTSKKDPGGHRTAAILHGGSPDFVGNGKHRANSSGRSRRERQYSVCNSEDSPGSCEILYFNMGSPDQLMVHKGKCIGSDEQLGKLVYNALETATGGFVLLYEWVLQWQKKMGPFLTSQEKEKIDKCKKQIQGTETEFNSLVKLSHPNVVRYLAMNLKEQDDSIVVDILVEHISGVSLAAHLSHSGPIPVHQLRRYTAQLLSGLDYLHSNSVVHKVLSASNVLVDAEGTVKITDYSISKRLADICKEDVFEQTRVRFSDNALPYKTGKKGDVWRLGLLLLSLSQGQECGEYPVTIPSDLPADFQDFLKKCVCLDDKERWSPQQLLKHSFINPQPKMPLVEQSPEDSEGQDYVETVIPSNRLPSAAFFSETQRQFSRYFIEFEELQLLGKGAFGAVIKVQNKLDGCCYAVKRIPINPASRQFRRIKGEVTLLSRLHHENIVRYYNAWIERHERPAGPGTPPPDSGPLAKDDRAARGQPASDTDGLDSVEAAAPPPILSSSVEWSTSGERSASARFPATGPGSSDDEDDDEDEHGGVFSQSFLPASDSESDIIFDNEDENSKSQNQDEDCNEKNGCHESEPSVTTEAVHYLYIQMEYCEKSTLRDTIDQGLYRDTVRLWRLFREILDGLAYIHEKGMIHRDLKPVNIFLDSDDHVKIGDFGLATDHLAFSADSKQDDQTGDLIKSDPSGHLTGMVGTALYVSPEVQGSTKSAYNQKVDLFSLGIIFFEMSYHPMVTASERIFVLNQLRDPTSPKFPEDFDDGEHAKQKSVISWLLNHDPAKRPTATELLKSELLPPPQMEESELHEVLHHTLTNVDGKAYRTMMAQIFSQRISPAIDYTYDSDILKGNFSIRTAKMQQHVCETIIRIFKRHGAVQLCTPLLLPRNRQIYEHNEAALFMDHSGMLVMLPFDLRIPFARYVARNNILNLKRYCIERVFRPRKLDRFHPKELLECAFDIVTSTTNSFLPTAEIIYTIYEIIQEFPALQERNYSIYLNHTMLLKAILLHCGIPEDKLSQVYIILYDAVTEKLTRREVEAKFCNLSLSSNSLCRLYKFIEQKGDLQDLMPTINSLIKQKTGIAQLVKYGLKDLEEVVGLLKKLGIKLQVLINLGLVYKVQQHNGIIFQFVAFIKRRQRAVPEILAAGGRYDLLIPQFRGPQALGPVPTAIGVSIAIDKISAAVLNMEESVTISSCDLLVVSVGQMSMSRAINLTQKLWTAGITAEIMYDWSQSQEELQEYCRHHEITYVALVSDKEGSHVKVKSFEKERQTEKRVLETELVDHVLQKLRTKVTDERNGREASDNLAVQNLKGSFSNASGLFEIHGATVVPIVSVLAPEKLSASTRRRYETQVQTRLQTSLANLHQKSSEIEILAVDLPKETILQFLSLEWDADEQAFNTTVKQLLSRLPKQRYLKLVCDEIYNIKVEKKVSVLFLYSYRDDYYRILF
Experiment [6] deals with cAMP-dependent protein kinase catalytic subunit beta (Homo sapiens) (UniProt P22694). The experiment in a line: Inhibition of human recombinant PKACbeta at 40 nM in presence of ATP by radiometric assay relative to control.
Experiment [7] concerns the target Serine/threonine-protein kinase Nek4 (Homo sapiens) (UniProt P51957). The experiment in a line: Inhibition of human recombinant NEK4 at 40 nM related to control ULK1.
The target in experiment [8] is Cyclin-dependent kinase 12 (Homo sapiens) (UniProt Q9NYV4). Kind of experiment: Inhibition of human recombinant CRK7 at 500 nM related to control ULK1.
Sequence of Cyclin-dependent kinase 12 (Homo sapiens) (Q9NYV4 whole entry, looked up): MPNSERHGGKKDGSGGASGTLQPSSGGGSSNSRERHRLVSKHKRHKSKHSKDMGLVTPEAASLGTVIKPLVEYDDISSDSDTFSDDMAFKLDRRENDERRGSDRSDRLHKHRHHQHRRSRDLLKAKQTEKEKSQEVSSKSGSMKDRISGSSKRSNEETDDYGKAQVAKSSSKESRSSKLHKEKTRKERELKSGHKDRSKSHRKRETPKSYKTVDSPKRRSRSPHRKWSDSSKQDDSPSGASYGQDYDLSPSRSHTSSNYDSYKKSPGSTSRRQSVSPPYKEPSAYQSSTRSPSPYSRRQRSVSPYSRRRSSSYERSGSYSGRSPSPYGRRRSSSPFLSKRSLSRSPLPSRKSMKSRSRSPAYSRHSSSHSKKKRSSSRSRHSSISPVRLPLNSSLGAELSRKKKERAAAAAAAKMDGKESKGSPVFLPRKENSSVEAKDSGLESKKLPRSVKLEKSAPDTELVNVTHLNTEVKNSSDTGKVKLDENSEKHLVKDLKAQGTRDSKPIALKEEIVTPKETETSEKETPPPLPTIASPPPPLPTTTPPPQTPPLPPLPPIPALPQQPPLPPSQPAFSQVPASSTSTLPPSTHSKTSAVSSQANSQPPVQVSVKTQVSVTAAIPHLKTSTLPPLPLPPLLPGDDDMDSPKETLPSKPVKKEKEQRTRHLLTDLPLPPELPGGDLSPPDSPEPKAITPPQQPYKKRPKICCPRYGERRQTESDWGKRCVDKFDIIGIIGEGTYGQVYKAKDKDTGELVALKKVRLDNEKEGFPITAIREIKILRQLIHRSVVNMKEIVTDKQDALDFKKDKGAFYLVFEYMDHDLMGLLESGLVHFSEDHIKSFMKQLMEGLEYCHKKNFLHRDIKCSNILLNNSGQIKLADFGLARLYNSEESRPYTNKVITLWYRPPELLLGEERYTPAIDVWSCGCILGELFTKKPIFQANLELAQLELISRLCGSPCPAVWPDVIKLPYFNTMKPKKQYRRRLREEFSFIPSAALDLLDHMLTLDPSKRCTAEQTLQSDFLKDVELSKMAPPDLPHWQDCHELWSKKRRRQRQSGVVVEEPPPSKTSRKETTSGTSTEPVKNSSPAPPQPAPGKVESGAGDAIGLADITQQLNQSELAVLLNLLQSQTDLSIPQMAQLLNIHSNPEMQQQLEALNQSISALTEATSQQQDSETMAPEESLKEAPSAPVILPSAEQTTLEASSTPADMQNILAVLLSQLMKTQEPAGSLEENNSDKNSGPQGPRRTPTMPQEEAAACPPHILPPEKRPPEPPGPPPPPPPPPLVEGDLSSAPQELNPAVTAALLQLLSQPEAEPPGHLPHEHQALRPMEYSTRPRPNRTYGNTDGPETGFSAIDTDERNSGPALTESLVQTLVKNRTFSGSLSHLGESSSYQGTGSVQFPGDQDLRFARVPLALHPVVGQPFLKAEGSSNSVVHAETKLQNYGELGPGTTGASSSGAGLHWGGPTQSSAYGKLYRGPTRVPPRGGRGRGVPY

Sequence of Serine/threonine-protein kinase Nek4 (Homo sapiens) (P51957 whole entry, looked up): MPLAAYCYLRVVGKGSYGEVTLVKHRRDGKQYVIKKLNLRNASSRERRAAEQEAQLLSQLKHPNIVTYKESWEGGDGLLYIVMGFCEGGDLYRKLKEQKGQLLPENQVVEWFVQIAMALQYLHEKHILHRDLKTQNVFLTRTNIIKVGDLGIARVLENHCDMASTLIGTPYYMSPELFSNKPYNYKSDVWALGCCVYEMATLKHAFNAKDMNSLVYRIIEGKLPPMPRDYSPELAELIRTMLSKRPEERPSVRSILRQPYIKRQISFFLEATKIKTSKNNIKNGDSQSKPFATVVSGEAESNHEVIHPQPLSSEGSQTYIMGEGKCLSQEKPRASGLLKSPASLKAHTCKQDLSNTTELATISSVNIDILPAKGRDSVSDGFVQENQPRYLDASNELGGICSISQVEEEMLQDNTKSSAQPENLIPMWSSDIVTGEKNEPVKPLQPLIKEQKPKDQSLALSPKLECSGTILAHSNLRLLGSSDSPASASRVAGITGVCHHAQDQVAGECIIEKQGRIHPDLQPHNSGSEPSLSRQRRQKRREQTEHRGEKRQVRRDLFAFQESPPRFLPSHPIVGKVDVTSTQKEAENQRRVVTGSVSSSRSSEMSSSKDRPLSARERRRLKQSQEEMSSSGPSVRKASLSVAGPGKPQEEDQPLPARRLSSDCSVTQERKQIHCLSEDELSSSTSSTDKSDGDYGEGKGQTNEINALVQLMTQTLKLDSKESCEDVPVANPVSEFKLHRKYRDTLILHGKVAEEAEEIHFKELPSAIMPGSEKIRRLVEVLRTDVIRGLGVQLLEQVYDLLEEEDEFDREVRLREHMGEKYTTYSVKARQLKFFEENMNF

By inhibition is commonly meant the drop in the measured response relative to a control, in per cent. Regarding `CC(C)[C@H](NC(=O)c1cc(-c2cnn3cc(-c4ccc(OCCN5CCCCC5)cc4)cnc23)cs1)C(F)(F)F`, the fold change (FC) in experiment [1] was found to be 0.25. The inhibition in experiment [2] was found to be 12%.

As for `O=C(N[C@@H](C1CC1)C(F)(F)F)c1cc(-c2cnn3cc(-c4ccc(F)cc4)cnc23)cs1`, the inhibition entry in experiment [3] is “Active”. Besides, the fold change (FC) in experiment [4] came to 0; in experiment [5], 0.05; in experiment [7] it was 0.05. Moreover, in experiment [6], the inhibition was 0%.

Regarding `CNC(=O)c1ccccc1Oc1nc(Nc2cc(OC)c(OC)c(OC)c2)ncc1Br`, the fold change (FC) in experiment [8] worked out at 0.
